TRPC6 inh: mouse TRPC6 channel inhibitors, primary screen, cell-based, HEK293, membrane potential dye | B-score at 10 µM | AID 2553, 2010 | ACh-evoked depolarization; stronger effect = lower value | Short transient receptor potential channel 6 (Mus musculus), Q61143 | 310,000 compounds, 1.1% hits;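 active means B-score under library mean minus 3 SD, initial fluorescence not abnormally high, positive integrated signal ratio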;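 further: B-score derived from integrated fluorescence ratio over the kinetic read; more negative B-score means stronger inhibition of depolarization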
Target sequence (Q61143 whole entry, looked up): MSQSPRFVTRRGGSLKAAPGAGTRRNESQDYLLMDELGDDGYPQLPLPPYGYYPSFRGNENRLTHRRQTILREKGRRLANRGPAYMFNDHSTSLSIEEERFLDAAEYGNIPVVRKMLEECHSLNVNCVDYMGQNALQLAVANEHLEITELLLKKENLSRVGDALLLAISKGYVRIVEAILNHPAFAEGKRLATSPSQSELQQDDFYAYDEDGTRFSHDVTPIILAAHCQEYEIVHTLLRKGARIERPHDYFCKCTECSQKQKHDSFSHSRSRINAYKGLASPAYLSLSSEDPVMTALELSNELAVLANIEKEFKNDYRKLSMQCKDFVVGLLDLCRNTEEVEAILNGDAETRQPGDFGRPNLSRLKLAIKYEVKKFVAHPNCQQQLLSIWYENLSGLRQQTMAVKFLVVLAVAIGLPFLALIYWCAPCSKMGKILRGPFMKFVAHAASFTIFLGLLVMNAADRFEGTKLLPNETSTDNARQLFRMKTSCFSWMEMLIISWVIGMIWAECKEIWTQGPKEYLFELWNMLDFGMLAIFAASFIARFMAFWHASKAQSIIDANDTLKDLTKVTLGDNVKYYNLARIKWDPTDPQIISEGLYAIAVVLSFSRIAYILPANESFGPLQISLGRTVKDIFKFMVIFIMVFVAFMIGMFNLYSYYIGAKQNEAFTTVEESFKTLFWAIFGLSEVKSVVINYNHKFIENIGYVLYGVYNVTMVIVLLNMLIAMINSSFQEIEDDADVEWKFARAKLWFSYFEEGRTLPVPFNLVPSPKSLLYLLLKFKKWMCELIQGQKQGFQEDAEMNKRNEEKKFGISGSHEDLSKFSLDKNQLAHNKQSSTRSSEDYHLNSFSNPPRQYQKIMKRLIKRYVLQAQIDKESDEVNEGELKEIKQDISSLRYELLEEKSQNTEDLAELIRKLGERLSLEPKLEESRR
TRPC4 act: activators of mouse TRPC4 channel, primary screen, Fluo4 calcium, HEK293 TRPC4beta/mu-opioid cells. Fluo4 calcium fluorescence; stronger effect = higher value. B-score at 10 µM. 310,000 compounds, 0.49% hits. AID 2237, 2010;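 active means B-score above 5 SD of library B-scores, and initial fluorescence ratio not above library mean plus 5 SD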;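 further: positive B-score marks a calcium rise read as TRPC4 activation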
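Test system: HEK293 cells stably co-expressing mouse TRPC4beta and mu-opioid receptor | Schedule: Fluo4 dye loading 45 min at room temperature, 110 s recording | Measured by: Kinetic Fluo4 calcium fluorescence, 5 s baseline at 1 Hz | Evaluation: B score of integrated ratio | Controls: Buffer (low) and maximal DAMGO (high)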
TRPC4 PAM: positive allosteric modulators of TRPC4, primary screen, cell-based, mouse TRPC4beta, HEK293 mu-opioid, Fluo-4 calcium. Short transient receptor potential channel 4 (Mus musculus), Q9QUQ5. DAMGO EC20, Fluo-4 Ca2+ flux; stronger effect = higher value. B-score at 10 µM. 310,000 compounds, 0.42% hits;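 active means B-score of calcium response area above 5 SD of library B-scores, with initial fluorescence ratio within 5 SD of library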
TRPC6 act: mouse TRPC6 channel activators, primary screen, cell-based, HEK293, membrane potential dye | HEK293-TRPC6 membrane potential dye fluorescence; stronger effect = higher value | B-score at 10 µM | 310,000 compounds, 0.13% hits | AID 2550, 2010;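 active means B-score of the integrated fluorescence ratio above library mean plus 3 SD, and starting fluorescence ratio within library mean plus 5 SD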;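 further: higher score means more depolarization so channel activation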
TRPC4 block: inhibitors of mouse TRPC4 channel, primary screen, Fluo4 calcium, HEK293 TRPC4beta/mu-opioid cells; Short transient receptor potential channel 4 (Mus musculus), Q9QUQ5; DAMGO-evoked Fluo4 calcium flux; stronger effect = lower value; B-score at 10 µM; 300,000 compounds, 0.39% hits;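 active means B-score over 3 SD under the library average, no early fluorescence shift, positive overall ratio signal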
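System: stable TRPC4beta/mu-opioid receptor HEK293 cells; Dosing: single-point compound dosing; Measured by: Fluo4 Ca2+ flux fluorescence; Read-out basis: per-well B score of integrated baseline-normalized Fluo4 ratio.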
Numbers stand for hits; n = inactive; ! = not confirmed by another sample. Only some compounds are listed: those with a hit (about 2.3% of all), similar ones and a draw of the others.

SMILES | TRPC6 inh | TRPC4 act | TRPC4 PAM | TRPC6 act | TRPC4 block
Clc1ccccc1CN1CCNCC1 | n | n | n | n | n
CCN1CCN(c2ccc([N+](=O)[O-])cc2C=C2C(=O)NC(=O)NC2=O)CC1 | n | n | 15 | n | n
CCCCN1C(=O)NC(=O)C2(Cc3c(nc4c(C)cccn4c3=O)N3CCc4ccccc4C32)C1=O (stereo not drawn) | n | n | 19 | n | n
c1ccc2[nH]c(CCNC3CCCCC3)nc2c1 | n | 65 | n | n | n
CC[C@@H](CO)NC(=O)[C@@H]1C=C2c3cccc4c3c(cn4C)C[C@H]2N(C)C1 | n | 154! | n | n | n
COc1cccc(O)c1CN1CCCC(C(=O)c2sccc2C)C1 (stereo not drawn) | n | n | n | n | -9
O=P(Nc1ccccc1)(Nc1ccccc1)Oc1cccc(Cl)c1 | n | n | n | n | n
COc1ccccc1CN1CCCC(C(=O)c2ccccc2SC)C1 (stereo not drawn) | n | n | n | n | n
O=C(COc1ccc(Cl)cc1Cl)N1CCN(C/C=C/c2ccccc2)CC1 | n | n | 13 | n | n
Cn1cnc(CCN)c1 | n | 143 | n | n | n
CN(C)c1ccc(/C=C/[N+](=O)[O-])cc1 | n | n | n | 19 | n
COc1ccc(C(=O)C2CCCN(C3CSCCSC3)C2)c(C)c1 (stereo not drawn) | n | 59 | n | n | n
COc1ccc(C(CNC(=O)Cc2ccc(Cl)c(Cl)c2)N(C)C)cc1 (stereo not drawn) | n | 173 | n | n | n
Oc1ccc2c3c1O[C@H]1c4oc5ccccc5c4C[C@@]4(O)[C@@H](C2)N(CC2CC2)CC[C@]314 | n | n | n | n | -6
CC(CN(C)C1CCN(C)CC1)c1ccccc1 (stereo not drawn) | n | n | n | n | n
Fc1cccc(C2NCCc3[nH]cnc32)c1 (stereo not drawn) | n | 162 | n | n | n
C[C@H](N)CN1CCc2ccc(Br)cc21 | n | n | n | n | n
OC1(c2ccccc2)CCNC2CCCCC21 (stereo not drawn) | n | n | n | n | n
CC1CCCCN1C(=O)Cn1cc(C=C2C(=O)N(C)C(=O)N(C)C2=O)c2ccccc21 (stereo not drawn) | n | n | n | n | n
CNCCc1nc(N)n[nH]1 | n | 101 | n | n | n
CCOP(=O)(OCC)C1(O)C(=O)Nc2ccc(Br)cc21 (stereo not drawn) | n | n | n | n | n
c1cc2c(cc1CN1CCNCC1)OCO2 | n | n | n | n | n
Cc1ccsc1C(=O)C1CCCN(CCO)C1 (stereo not drawn) | n | n | n | n | n
Cc1ccc(-c2nc(N(C)C3CCN(C)CC3)c3ccccc3n2)cc1 | n | n | 24 | n | n
C/C(=C\c1ccc(N(C)C)cc1)[N+](=O)[O-] | n | n | n | n | n
SMILES | TRPC6 inh | TRPC4 act | TRPC4 PAM | TRPC6 act | TRPC4 block
Cc1ccc(-n2cc(CNC(C)Cc3cnccn3)c(-c3cccc(C)c3)n2)cc1 (stereo not drawn) | n | 143 | n | n | n
Cc1ccc(OP(=O)(Nc2cccc(C)c2)Oc2ccc(C)cc2)cc1 | n | n | n | n | n
Cc1ccccc1CN1CCNCC1 | n | n | 15 | n | n
Clc1ccc(C2NCCc3[nH]cnc32)cc1 (stereo not drawn) | n | n | n | n | n
CCCCN1C(=O)NC(=O)C2(Cc3c(nc4ccccn4c3=O)N3CCc4ccccc4C32)C1=O (stereo not drawn) | n | n | 57 | n | n
Cc1cccc(OP(=O)(Nc2cccnc2)Oc2cccc(C)c2)c1 | n | n | 11 | n | n
CCC(CO)NC(=O)C1C=C2c3cccc4[nH]cc(c34)CC2N(C)C1 (stereo not drawn) | n | 73 | n | n | n
N#Cc1ccccc1Cn1cc(C(=O)c2ccccc2F)c2ccccc21 | n | n | n | n | n
CC1(C)CSC(=NCc2ccccc2)N1 | n | 68 | n | n | n
CCNC(=O)NC(=O)C(C)OC(=O)c1c(C)nn(Cc2ccccc2)c1Cl (stereo not drawn) | n | n | n | n | n
OC1(CN2CCOCC2)C2CC3CC(C2)CC1C3 (stereo not drawn) | n | n | n | n | n
O=[N+]([O-])c1ccc(N2CCNCC2)c(Cl)c1 | n | 48 | 20 | n | n
O=C(C1CCC(=O)N1C1CCCCC1)N1CCC2(CC1)OCCO2 (stereo not drawn) | n | n | n | n | n
CC(C)OP(=O)(OC(C)C)C(NCc1ccccc1)c1ccccc1 (stereo not drawn) | n | n | n | n | n
FC(F)(F)c1ccc(CN2CCNCC2)cc1 | n | n | 17 | n | n
CCOc1ccccc1CNCCc1ccc2c(c1)OCO2 | n | n | n | n | n
O=C(Cn1cnc2sc3c(c2c1=O)CCCC3)NCCCC(=O)N1CCC2(CC1)OCCO2 | n | n | n | n | n
c1ccc2c(CCNC3CCCCC3)c[nH]c2c1 | n | n | n | n | n
COc1ccc(C(CNC(=O)Cc2ccc(Cl)c(Cl)c2)N2CCCCC2)cc1 (stereo not drawn) | n | n | n | n | n
CC(=O)N1CCN(c2ccc([N+](=O)[O-])cc2C=C2C(=O)NC(=O)NC2=O)CC1 | n | n | n | n | n
CNc1ccc2oc(C[C@H]3O[C@@]4(CC[C@H]3C)O[C@H]([C@H](C)C(=O)c3ccc[nH]3)[C@H](C)C[C@H]4C)nc2c1C(=O)O | n | 148 | n | n | n
CC(C)CN(CC(C)C)c1ccc(C=C2C(=O)NC(=S)NC2=O)cc1[N+](=O)[O-] | n | n | n | n | -7
Clc1ccc(CN2CCNCC2)cc1 | n | 54 | n | n | n
COc1ccc(O)c(CN2CCCC(C(=O)c3ccccc3SC)C2)c1 (stereo not drawn) | n | n | n | n | -6
C=CCn1c(O)c(C=NCCN2CCOCC2)c(=O)[nH]c1=S | n | n | 10 | n | n
CCNC(=O)[C@H]1O[C@@H](n2cnc3c(N)ncnc32)[C@H](O)[C@@H]1O | n | 49 | n | n | n
COc1ccc(C(=O)C2CCCN(CCO)C2)c(C)c1 (stereo not drawn) | n | 51 | n | n | n
CCOP(=S)(NN(Cc1ccccc1)C(=O)c1ccccc1)OCC | n | n | n | n | n
COc1ccc(OC)c(CN2CCCC(C(=O)c3sccc3C)C2)c1 (stereo not drawn) | n | n | n | n | -6
CNc1cc(N2CCN(C)CC2)ccc1[N+](=O)[O-] | n | n | n | n | n

Source: PubChem BioAssay
